Measured values taken from paper PMC9870662 (Medicinal Chemistry Research, 2023).
Like-named read-outs stand apart in the source and are kept apart here.

How the values were obtained:
male NMRI mice = test: Acetic acid-induced writhing test; type: in vivo; details: for Response (n) Mean ± SD: number of writhing responses during 30 min, eight mice; for ED50: Mus musculus, ip, read-out: Estimated ED50 (mg/kg) (95% Confidence Interval); for Estimated ED50 (mg/kg) (95% Confidence Interval): i.p., nonlinear regression of log dose-response curve
[1] = system: MCF-7 breast cancer cell line; test: MTT cytotoxicity assay; type: cell-based; details: for inhibition at 10 µM: Homo sapiens, MCF7, 72 h, read-out: % Inhibition (10 µM); for % Inhibition (10 µM): MCF-7, 72 h, MTT
Outline: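 MCF-7 cells from IBRC seeded in RPMI1640 at 37 °C, 5% CO2, high humidity. After one day, medium replaced with medium containing test compound; celecoxib as reference, plain medium as control. Incubated 72 h, then MTT added for 4 h at 37 °C. Supernatant removed, cells exposed to DMSO 20 min at 37 °C, absorbance read at 570 nm.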

Human recombinant COX-2 = biological target: T1, Human recombinant COX-2 (Homo sapiens, UniProt P35354); test: biochemical
T1 sequence (P35354 18-604): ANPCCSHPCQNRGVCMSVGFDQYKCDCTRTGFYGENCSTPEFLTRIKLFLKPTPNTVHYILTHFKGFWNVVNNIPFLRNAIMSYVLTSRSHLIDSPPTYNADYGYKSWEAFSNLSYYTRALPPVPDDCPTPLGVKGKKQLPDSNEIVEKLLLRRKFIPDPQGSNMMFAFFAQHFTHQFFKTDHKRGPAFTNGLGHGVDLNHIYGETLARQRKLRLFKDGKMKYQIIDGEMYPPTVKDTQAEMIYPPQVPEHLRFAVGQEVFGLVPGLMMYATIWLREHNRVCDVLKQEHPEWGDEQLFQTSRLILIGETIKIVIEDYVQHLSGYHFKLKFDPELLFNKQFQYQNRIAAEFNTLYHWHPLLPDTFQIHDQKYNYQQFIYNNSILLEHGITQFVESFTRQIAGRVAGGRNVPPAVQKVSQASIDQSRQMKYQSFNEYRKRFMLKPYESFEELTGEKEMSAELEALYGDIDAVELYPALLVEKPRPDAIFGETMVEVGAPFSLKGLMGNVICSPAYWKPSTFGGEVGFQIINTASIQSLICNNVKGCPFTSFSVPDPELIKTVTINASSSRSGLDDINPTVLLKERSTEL

Ovine COX-1 = biological target: T2, Ovine COX-1 (Ovis aries, UniProt P05979); test: COX-1 enzyme inhibition assay; type: biochemical
T2 sequence (P05979 25-600): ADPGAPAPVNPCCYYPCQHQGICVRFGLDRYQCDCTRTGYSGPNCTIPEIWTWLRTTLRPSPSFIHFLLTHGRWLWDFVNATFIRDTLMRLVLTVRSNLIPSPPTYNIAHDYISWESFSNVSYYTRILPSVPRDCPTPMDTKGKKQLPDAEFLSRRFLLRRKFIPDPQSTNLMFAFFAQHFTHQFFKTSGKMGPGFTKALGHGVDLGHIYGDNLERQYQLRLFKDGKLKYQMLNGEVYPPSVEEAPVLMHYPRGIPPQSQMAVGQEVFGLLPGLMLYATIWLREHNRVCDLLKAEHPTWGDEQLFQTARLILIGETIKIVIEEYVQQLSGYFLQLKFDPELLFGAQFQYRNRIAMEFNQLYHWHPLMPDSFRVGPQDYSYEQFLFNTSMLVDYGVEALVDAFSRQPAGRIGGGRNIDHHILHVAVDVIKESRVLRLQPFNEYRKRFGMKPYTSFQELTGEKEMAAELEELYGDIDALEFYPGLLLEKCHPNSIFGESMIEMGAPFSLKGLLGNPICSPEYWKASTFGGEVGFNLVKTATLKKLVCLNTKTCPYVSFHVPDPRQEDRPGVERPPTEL

[2] = read-out: IC50 in µM Human recombinant COX-2
[3] = read-out: IC50 in µM Ovine COX-1, fluorescent enzyme kit

Row | Compound | IC50 (Human recombinant COX-2) | Selectivity Index (SI) (Human recombinant COX-2; COX-1 vs COX-2) | IC50 (Ovine COX-1) | Selectivity Index (SI) (Human recombinant COX-2) | IC50 (Human recombinant COX-2; [2]) | IC50 (Ovine COX-1; [3]) | Response (n) Mean ± SD (male NMRI mice; 10 mg/kg i.p.) | Response (n) Mean ± SD (male NMRI mice; 20 mg/kg i.p.) | Response (n) Mean ± SD (male NMRI mice; 40 mg/kg i.p.) | Response (n) Mean ± SD (male NMRI mice; 80 mg/kg i.p.) | ED50 (male NMRI mice) | inhibition at 10 µM [1] | Response (n) Mean ± SD (male NMRI mice; 5 mg/kg i.p.) | Estimated ED50 (mg/kg) (95% Confidence Interval) (male NMRI mice) | % Inhibition (10 µM) [1]
1 | Cc1ccc(-c2cc(C(F)(F)F)nn2-c2ccc(S(N)(=O)=O)cc2)cc1 [Celecoxib, reference compound] |  |  |  |  |  |  | 33.62 ± 1.79 | 26.37 ± 2.86 | 13.75 ± 2.72 | 7.37 ± 2.39 | 20.2 mg/kg | 75.8% |  |  | 
2 | Cc1ccccc1-c1cc(-c2ccc(S(C)(=O)=O)cc2)nc2nc3ccccc3n12 [Compound 5b, 2-(4-(Methylsulfonyl)phenyl)-4-(o-tolyl)benzo[4,5]imidazo[1,2-a]pyrimidine] | > 100 µM |  | 48.3 µM |  |  |  |  |  |  |  |  | 76.9% |  |  | 
3 | Cc1cccc(-c2cc(-c3ccc(S(C)(=O)=O)cc3)nc3nc4ccccc4n23)c1 [Compound 5c, 2-(4-(Methylsulfonyl)phenyl)-4-(m-tolyl)benzo[4,5]imidazo[1,2-a]pyrimidine] | > 100 µM |  | 24 µM |  |  |  |  |  |  |  |  | 76% |  |  | 
4 | COc1cccc(-c2cc(-c3ccc(S(C)(=O)=O)cc3)nc3nc4ccccc4n23)c1 [Compound 5f, 4-(3-Methoxyphenyl)-2-(4-(methylsulfonyl)phenyl)benzo[4,5]imidazo[1,2-a]pyrimidine] | > 100 µM |  | > 100 µM |  |  |  |  |  |  |  |  | 75.4% |  |  | 
5 | COc1ccc(-c2cc(-c3ccc(S(C)(=O)=O)cc3)nc3nc4ccccc4n23)cc1 [Compound 5g, 4-(4-Methoxyphenyl)-2-(4-(methylsulfonyl)phenyl)benzo[4,5]imidazo[1,2-a]pyrimidine] | 5.4 µM | > 18.5 | > 100 µM |  |  |  | 36.63 ± 1.32 | 29.13 ± 6.27 | 21.88 ± 3.37 | 13.63 ± 1.32 | 32.1 mg/kg | 79.6% |  |  | 
6 | COc1ccc(-c2cc(-c3ccc(S(C)(=O)=O)cc3)nc3nc4ccccc4n23)cc1OC [Compound 5h, 4-(3,4-Dimethoxyphenyl)-2-(4-(methylsulfonyl)phenyl)benzo[4,5]imidazo[1,2-a]pyrimidine] | > 100 µM |  | 13.9 µM |  |  |  |  |  |  |  |  | 79.3% |  |  | 
7 | CS(=O)(=O)c1ccc(-c2cc(-c3ccccc3F)n3c(n2)nc2ccccc23)cc1 [Compound 5j, 4-(2-Flourophenyl)-2-(4-(methylsulfonyl)phenyl)benzo[4,5]imidazo[1,2-a]pyrimidine] |  |  |  | 50 | 0.28 µM | 14 µM | 25.88 ± 2.98 | 19.88 ± 3.06 | 16.75 ± 3.11 | 13.38 ± 2.45 |  |  | 33.75 ± 1.39 | 15.34 (13.14–17.89) mg/kg | 76.73%
8 | CS(=O)(=O)c1ccc(-c2cc(-c3cccc(F)c3)n3c(n2)nc2ccccc23)cc1 [Compound 5k, 4-(3-Flourophenyl)-2-(4-(methylsulfonyl)phenyl)benzo[4,5]imidazo[1,2-a]pyrimidine] |  |  |  |  | 5.8 µM | > 100 µM | 32.38 ± 2.34 | 25.38 ± 3.43 | 17.63 ± 4.79 | 11.88 ± 3.18 |  |  |  | 22.80 (20.03–25.92) mg/kg | 58.73%
9 | CS(=O)(=O)c1ccc(-c2cc(-c3ccc(F)cc3)n3c(n2)nc2ccccc23)cc1 [Compound 5l, 4-(4-Flourophenyl)-2-(4-(methylsulfonyl)phenyl)benzo[4,5]imidazo[1,2-a]pyrimidine] |  |  |  |  | 0.69 µM | 38.8 µM | 34.25 ± 1.71 | 26.13 ± 2.67 | 19.25 ± 4.32 | 11.75 ± 1.48 |  |  |  | 25.26 (22.90–27.91) mg/kg | 56.67%
10 | CS(=O)(=O)c1ccc(-c2cc(-c3ccccc3Cl)n3c(n2)nc2ccccc23)cc1 [Compound 5m, 4-(2-Chlorophenyl)-2-(4-(methylsulfonyl)phenyl)benzo[4,5]imidazo[1,2-a]pyrimidine] | > 100 µM |  | 15.2 µM |  |  |  |  |  |  |  |  | 51.3% |  |  | 
11 | CS(=O)(=O)c1ccc(-c2cc(-c3ccc(Cl)cc3)n3c(n2)nc2ccccc23)cc1 [Compound 5o, 4-(4-Chlorophenyl)-2-(4-(methylsulfonyl)phenyl)benzo[4,5]imidazo[1,2-a]pyrimidine] | > 100 µM |  | 17.8 µM |  |  |  |  |  |  |  |  | 72.3% |  |  | 

Continued by falling IC50 (Human recombinant COX-2), values first:

Row | IC50 (Human recombinant COX-2) | Selectivity Index (SI) (Human recombinant COX-2; COX-1 vs COX-2) | IC50 (Ovine COX-1) | Selectivity Index (SI) (Human recombinant COX-2) | IC50 (Human recombinant COX-2; [2]) | IC50 (Ovine COX-1; [3]) | Compound | Response (n) Mean ± SD (male NMRI mice; 10 mg/kg i.p.) | Response (n) Mean ± SD (male NMRI mice; 20 mg/kg i.p.) | Response (n) Mean ± SD (male NMRI mice; 40 mg/kg i.p.) | Response (n) Mean ± SD (male NMRI mice; 80 mg/kg i.p.) | ED50 (male NMRI mice) | inhibition at 10 µM [1] | Response (n) Mean ± SD (male NMRI mice; 5 mg/kg i.p.) | Estimated ED50 (mg/kg) (95% Confidence Interval) (male NMRI mice) | % Inhibition (10 µM) [1]
12 | 0.68 µM | 60 | 40.8 µM |  |  |  | Cc1ccc(-c2cc(-c3ccc(S(C)(=O)=O)cc3)nc3nc4ccccc4n23)cc1 [Compound 5d, 2-(4-(Methylsulfonyl)phenyl)-4-(p-tolyl)benzo[4,5]imidazo[1,2-a]pyrimidine] | 17.88 ± 4.28 | 14.75 ± 4.47 | 13.25 ± 2.59 | 10.25 ± 2.73 | 5.75 mg/kg | 78.2% | 18.63 ± 5.87 |  | 
13 | 0.58 µM | 28.1 | 16.3 µM |  |  |  | COc1cc(-c2cc(-c3ccc(S(C)(=O)=O)cc3)nc3nc4ccccc4n23)cc(OC)c1OC [Compound 5i, 4-(3,4,5-Trimethoxyphenyl)-2-(4-(methylsulfonyl)phenyl)benzo[4,5]imidazo[1,2-a] pyrimidine] | 39.25 ± 2.38 | 30.87 ± 3.82 | 24.62 ± 3.04 | 15.87 ± 3.18 | 40.1 mg/kg | 77.9% |  |  | 
14 | 0.24 µM | 43.3 | 10.4 µM |  |  |  | CS(=O)(=O)c1ccc(-c2cc(-c3cccc(Cl)c3)n3c(n2)nc2ccccc23)cc1 [Compound 5n, 4-(3-Chlorophenyl)-2-(4-(methylsulfonyl)phenyl)benzo[4,5]imidazo[1,2-a]pyrimidine] | 23.50 ± 3.20 | 19.88 ± 4.11 | 15.75 ± 4.35 | 11.50 ± 3.77 | 12.1 mg/kg | 72.7% | 28.50 ± 4.72 |  | 
15 | 0.06 µM | 115 | 6.9 µM |  |  |  | COc1ccccc1-c1cc(-c2ccc(S(C)(=O)=O)cc2)nc2nc3ccccc3n12 [Compound 5e, 4-(2-Methoxyphenyl)-2-(4-(methylsulfonyl)phenyl)benzo[4,5]imidazo[1,2-a]pyrimidine] | 36.63 ± 1.41 | 28.25 ± 3.99 | 19.13 ± 3.76 | 15 ± 1.58 | 29 mg/kg | 74.3% | 38.38 ± 1.32 |  | 
16 | 0.05 µM | 122 | 6.1 µM |  |  |  | CS(=O)(=O)c1ccc(-c2cc(-c3ccccc3)n3c(n2)nc2ccccc23)cc1 [Compound 5a, 2-(4-(Methylsulfonyl)phenyl)-4-phenylbenzo[4,5]imidazo[1,2-a]pyrimidine] | 20.75 ± 3.07 | 17.25 ± 2.95 | 12.63 ± 2.64 | 10.00 ± 1.50 | 8.65 mg/kg | 53.3% | 25 ± 1.58 |  | 
